# Assays:
# [1] = Inhibition of dihydrofolate reductase DHFR in Pneumocystis carinii.
# Outline: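 Spectrophotometric DHFR assay following enzymatic reduction of dihydrofolate to tetrahydrofolate with NADPH cofactor. 1 mL mixture in phosphate buffer (40.7 mM, pH 7.4) containing NADPH (0.117 mM), dihydrofolate (0.092 mM), 2-mercaptoethanol (8.9 mM) and 0.018 units DHFR. IC50 is the drug concentration that halves the reduction rate relative to control.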
# [2] = target: T1, Bifunctional dihydrofolate reductase-thymidylate synthase (Toxoplasma gondii, UniProt Q07422); assay: Inhibitory activity against dihydrofolate reductase DHFR in Toxoplasma gondii.
# T1 sequence (Q07422 whole entry): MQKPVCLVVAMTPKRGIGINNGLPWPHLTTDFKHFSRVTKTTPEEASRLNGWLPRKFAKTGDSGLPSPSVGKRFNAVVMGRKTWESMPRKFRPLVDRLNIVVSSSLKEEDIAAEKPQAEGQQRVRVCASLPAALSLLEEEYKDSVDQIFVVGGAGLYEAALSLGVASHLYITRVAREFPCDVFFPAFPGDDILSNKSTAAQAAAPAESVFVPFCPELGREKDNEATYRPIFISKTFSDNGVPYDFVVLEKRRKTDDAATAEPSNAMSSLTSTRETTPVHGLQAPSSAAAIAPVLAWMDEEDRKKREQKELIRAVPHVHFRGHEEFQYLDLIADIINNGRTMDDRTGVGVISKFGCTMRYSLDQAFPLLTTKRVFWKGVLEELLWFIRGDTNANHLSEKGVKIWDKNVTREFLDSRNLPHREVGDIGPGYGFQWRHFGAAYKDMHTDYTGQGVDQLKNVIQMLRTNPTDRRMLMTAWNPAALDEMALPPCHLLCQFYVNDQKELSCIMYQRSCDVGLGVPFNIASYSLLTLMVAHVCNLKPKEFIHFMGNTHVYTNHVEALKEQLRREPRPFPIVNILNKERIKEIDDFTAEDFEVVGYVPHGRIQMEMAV
# Dihydrofolate reductase [3] = target: T2, Dihydrofolate reductase (Rattus norvegicus, UniProt Q920D2); assay: Inhibitory activity against dihydrofolate reductase DHFR in rat liver
# T2 sequence (Q920D2 whole entry): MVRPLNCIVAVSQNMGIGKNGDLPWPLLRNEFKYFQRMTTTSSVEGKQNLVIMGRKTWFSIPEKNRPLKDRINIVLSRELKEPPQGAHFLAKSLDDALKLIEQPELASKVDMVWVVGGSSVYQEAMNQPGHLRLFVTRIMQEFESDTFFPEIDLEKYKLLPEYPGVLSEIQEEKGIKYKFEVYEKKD
# Dihydrofolate reductase [4] = target: T3, Dihydrofolate reductase (Mycobacterium avium, UniProt O30463); assay: Inhibitory activity against dihydrofolate reductase DHFR in Mycobacterium avium
# T3 sequence (O30463 whole entry): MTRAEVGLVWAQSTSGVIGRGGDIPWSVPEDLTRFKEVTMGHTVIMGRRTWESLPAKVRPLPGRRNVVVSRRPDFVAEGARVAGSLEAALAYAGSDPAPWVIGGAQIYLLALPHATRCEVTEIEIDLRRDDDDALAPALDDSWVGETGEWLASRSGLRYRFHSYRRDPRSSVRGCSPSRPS
# [5] = Selectivity ratio of IC50(rat liver)/IC50(Mycobacterium avium)
Compound,IC50 [1] [nM],IC50 (Dihydrofolate reductase [3]) [nM],IC50 [2] [nM],IC50 (Dihydrofolate reductase [4]) [nM],Selectivity ratio [5]
CCc1nc(N)nc(N)c1-c1ccc(Cl)cc1 [PYRIMETHAMINE],3650,,,,
CCc1nc(N)nc(N)c1-c1ccc(Cl)c(/N=N/N(CCOC(C)=O)Cc2ccc(C)cc2)c1,1700,3850,630,4430,0.87
CCc1nc(N)nc(N)c1-c1ccc(Cl)c(/N=N/N(CCOC(C)=O)Cc2cccc(F)c2)c1,2220,3870,1250,4070,0.95
CCc1nc(N)nc(N)c1-c1ccc(Cl)c(/N=N/N(CCOC(C)=O)Cc2cc(OC)c(OC)c(OC)c2)c1,1500,450,70,,
CCc1nc(N)nc(N)c1-c1ccc(Cl)c(/N=N/N(CCOC(C)=O)Cc2ccc([N+](=O)[O-])cc2)c1,1210,3330,850,5340,0.62
CCc1nc(N)nc(N)c1-c1ccc(Cl)c(/N=N/N(CCOC(C)=O)Cc2ccccc2C)c1,11100,11200,830,24500,
CCc1nc(N)nc(N)c1-c1ccc(Cl)c(/N=N/N(CCOC(C)=O)Cc2ccncc2)c1,3460,6190,640,2030,3.05
CCc1nc(N)nc(N)c1-c1ccc(Cl)c(/N=N/N(CCOC(C)=O)Cc2cc(OC)cc(OC)c2)c1,860,845,378,4360,0.19
CCc1nc(N)nc(N)c1-c1ccc(Cl)c(/N=N/N(CCCO)Cc2ccccc2)c1,680,7350,2010,3900,1.88
CCc1nc(N)nc(N)c1-c1ccc(Cl)c(/N=N/N(CCO)Cc2ccccc2)c1,260,,,,
CCc1nc(N)nc(N)c1-c1ccc(Cl)c(/N=N/N(C)C)c1,2800,,,,
CCc1nc(N)nc(N)c1-c1ccc(Cl)c(/N=N/N(CCO)[C@@H](C)c2ccccc2)c1,1260,6510,2700,,
CCc1nc(N)nc(N)c1-c1ccc(Cl)c(/N=N/N(CCOC(C)=O)Cc2cccc([N+](=O)[O-])c2)c1,1300,1610,830,3690,0.44
CCc1nc(N)nc(N)c1-c1ccc(Cl)c(/N=N/N(CCO)CCc2ccccc2)c1,480,4670,1790,5420,0.86
CCc1nc(N)nc(N)c1-c1ccc(Cl)c(/N=N/N(CCO)[C@H](C)c2ccccc2)c1,1090,6440,1470,,
CCc1nc(N)nc(N)c1-c1ccc(Cl)c(/N=N/N(CCOC(=O)C(C)C)Cc2ccccc2)c1,1200,3700,660,,
CCc1nc(N)nc(N)c1-c1ccc(Cl)c(/N=N/N(CCOC(C)=O)Cc2ccc(F)cc2)c1,1910,3830,4400,7460,0.51
CCc1nc(N)nc(N)c1-c1ccc(Cl)c(/N=N/N(CCOC(=O)c2ccccc2)Cc2ccccc2)c1,850,690,220,,
CCc1nc(N)nc(N)c1-c1ccc(Cl)c(/N=N/N(CCOC(C)=O)Cc2cccc(C)c2)c1,5290,5800,5390,25200,0.23

# The next lines start with results.
IC50 [1] [nM],IC50 (Dihydrofolate reductase [3]) [nM],Compound,IC50 [2] [nM],IC50 (Dihydrofolate reductase [4]) [nM],Selectivity ratio [5]
1300,3300,CCC(=O)OCCN(Cc1ccccc1)/N=N/c1cc(-c2c(N)nc(N)nc2CC)ccc1Cl,700,,
940,1800,CCc1nc(N)nc(N)c1-c1ccc(Cl)c(/N=N/N(CCOC(C)=O)Cc2ccc(Cl)cc2)c1,800,,
53,280,CCc1nc(N)nc(N)c1-c1ccc(Cl)c(/N=N/N(CCOC(C)=O)Cc2cccc3ccccc23)c1,200,,
,2100,CCc1nc(N)nc(N)c1-c1ccc(Cl)c(/N=N/N(CCOC(C)=O)Cc2ccc(OC)cc2)c1,440,,
4700,8400,CCc1nc(N)nc(N)c1-c1ccc(Cl)c(/N=N/N(CCOC(C)=O)Cc2ccccc2Cl)c1,6100,,
590,620,CCc1nc(N)nc(N)c1-c1ccc(Cl)c(/N=N/N(CCOC(C)=O)Cc2ccc3ccccc3c2)c1,1050,,
1350,6620,CCc1nc(N)nc(N)c1-c1ccc(Cl)c(/N=N/N(CCOC(C)=O)Cc2ccc(C(F)(F)F)cc2)c1,2540,,
1400,390,CCc1nc(N)nc(N)c1-c1ccc(Cl)c(/N=N/N(CCOC(C)=O)Cc2ccc(OC)c(OC)c2)c1,80,,
580,1290,CCc1nc(N)nc(N)c1-c1ccc(Cl)c(/N=N/N(CCOC(C)=O)Cc2cccc(Cl)c2)c1,1160,,
92000,14900,CCc1nc(N)nc(N)c1-c1ccc(Cl)c(/N=N/N(CCOC(C)=O)Cc2ccccc2F)c1,7800,,
